Data published in ChEMBL document CHEMBL2169858, “Design and synthesis of indomethacin analogues that inhibit P-glycoprotein and/or multidrug resistant protein without COX inhibitory activity” (J Med Chem, 2012).
Several values for one entry are separate records, joined by “and”; a condition that tells them apart may be missing. Identical values can stand only once.

Experiments:
[1] = molecular target: ATP-dependent translocase ABCB1 (Homo sapiens, UniProt P08183); test: Inhibition of human recombinant P-glycoprotein after 40 mins by Pgp-Glo assay
Sequence of ATP-dependent translocase ABCB1 (P08183 whole entry): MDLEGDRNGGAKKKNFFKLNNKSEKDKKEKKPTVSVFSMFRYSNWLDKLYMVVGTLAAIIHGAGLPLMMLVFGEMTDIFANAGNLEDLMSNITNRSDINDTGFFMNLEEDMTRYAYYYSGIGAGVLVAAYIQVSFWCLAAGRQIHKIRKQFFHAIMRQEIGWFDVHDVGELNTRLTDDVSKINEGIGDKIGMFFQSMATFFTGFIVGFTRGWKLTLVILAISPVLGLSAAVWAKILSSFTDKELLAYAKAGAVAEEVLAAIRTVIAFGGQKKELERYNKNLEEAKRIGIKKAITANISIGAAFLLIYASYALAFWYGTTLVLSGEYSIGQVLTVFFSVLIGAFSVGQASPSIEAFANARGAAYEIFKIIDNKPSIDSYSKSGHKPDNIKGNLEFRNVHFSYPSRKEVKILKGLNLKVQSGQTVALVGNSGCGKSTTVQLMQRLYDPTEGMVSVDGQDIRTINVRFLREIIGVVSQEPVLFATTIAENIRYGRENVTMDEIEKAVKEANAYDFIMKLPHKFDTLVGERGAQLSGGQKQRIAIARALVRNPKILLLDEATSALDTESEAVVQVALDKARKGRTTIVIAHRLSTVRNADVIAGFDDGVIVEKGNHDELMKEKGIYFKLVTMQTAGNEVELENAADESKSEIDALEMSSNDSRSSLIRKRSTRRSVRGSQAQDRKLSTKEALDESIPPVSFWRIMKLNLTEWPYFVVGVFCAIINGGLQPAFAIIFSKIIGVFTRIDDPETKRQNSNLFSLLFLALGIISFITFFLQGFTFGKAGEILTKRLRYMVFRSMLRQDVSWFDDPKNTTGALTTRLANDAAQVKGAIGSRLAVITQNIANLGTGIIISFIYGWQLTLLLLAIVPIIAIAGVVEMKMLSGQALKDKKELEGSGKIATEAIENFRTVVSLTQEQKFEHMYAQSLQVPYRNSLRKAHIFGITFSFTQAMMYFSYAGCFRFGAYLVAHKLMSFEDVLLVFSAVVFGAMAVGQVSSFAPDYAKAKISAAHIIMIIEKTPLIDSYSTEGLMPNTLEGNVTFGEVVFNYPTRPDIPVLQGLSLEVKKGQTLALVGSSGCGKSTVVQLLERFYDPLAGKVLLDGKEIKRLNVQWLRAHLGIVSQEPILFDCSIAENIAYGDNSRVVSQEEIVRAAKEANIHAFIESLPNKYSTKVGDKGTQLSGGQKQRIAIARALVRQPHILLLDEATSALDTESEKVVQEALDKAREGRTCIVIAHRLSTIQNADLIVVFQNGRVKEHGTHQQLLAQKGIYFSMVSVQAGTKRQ
Method in brief: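 Recombinant human P-gp membranes were incubated with test compound (dilution series, 0.781–200 μM) and 5 mM MgATP at 37 °C for 40 min. ATP detection buffer was added and luminescence developed at room temperature for 20 min. IC50 was fitted to concentration–luminescence data by nonlinear least squares.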

[2] = molecular target: T1, Prostaglandin G/H synthase 1 (Ovis aries, UniProt P05979); test: Inhibition of ovine COX1 by colorimetric assay
T1 sequence (P05979 whole entry): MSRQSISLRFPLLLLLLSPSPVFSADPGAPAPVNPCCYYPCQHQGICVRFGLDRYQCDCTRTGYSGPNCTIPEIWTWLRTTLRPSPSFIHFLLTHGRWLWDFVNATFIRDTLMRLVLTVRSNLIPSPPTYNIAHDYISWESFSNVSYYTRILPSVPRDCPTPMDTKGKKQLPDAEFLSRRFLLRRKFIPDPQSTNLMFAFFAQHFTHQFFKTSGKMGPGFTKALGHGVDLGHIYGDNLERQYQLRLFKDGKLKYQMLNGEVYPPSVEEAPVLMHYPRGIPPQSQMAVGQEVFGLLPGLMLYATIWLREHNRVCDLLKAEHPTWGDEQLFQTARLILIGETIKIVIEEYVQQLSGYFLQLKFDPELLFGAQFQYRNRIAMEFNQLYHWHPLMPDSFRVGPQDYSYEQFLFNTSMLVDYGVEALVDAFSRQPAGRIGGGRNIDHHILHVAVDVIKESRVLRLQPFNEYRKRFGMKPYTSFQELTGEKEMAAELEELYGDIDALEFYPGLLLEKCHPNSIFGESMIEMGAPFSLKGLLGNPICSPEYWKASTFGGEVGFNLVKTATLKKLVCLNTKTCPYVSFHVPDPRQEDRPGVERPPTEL
Method in brief: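 Colorimetric ovine COX inhibitor screening kit, run per the supplier's protocol. Each experiment was done at least four times and reported as mean ± SEM.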

[3] = molecular target: Multidrug resistance-associated protein 1 (Homo sapiens, UniProt P33527); test: Inhibition of human MRP1 in human T98G cells assessed as potentiation of doxorubicin induced cytotoxicity at 50 uM pre-incubated for 2 hrs before doxorubicin addition and measured 4 days after doxorubicin exposure by MTT assay relative to untreated control; assay type: cell-based; conditions: 96 h
Sequence of Multidrug resistance-associated protein 1 (P33527 whole entry): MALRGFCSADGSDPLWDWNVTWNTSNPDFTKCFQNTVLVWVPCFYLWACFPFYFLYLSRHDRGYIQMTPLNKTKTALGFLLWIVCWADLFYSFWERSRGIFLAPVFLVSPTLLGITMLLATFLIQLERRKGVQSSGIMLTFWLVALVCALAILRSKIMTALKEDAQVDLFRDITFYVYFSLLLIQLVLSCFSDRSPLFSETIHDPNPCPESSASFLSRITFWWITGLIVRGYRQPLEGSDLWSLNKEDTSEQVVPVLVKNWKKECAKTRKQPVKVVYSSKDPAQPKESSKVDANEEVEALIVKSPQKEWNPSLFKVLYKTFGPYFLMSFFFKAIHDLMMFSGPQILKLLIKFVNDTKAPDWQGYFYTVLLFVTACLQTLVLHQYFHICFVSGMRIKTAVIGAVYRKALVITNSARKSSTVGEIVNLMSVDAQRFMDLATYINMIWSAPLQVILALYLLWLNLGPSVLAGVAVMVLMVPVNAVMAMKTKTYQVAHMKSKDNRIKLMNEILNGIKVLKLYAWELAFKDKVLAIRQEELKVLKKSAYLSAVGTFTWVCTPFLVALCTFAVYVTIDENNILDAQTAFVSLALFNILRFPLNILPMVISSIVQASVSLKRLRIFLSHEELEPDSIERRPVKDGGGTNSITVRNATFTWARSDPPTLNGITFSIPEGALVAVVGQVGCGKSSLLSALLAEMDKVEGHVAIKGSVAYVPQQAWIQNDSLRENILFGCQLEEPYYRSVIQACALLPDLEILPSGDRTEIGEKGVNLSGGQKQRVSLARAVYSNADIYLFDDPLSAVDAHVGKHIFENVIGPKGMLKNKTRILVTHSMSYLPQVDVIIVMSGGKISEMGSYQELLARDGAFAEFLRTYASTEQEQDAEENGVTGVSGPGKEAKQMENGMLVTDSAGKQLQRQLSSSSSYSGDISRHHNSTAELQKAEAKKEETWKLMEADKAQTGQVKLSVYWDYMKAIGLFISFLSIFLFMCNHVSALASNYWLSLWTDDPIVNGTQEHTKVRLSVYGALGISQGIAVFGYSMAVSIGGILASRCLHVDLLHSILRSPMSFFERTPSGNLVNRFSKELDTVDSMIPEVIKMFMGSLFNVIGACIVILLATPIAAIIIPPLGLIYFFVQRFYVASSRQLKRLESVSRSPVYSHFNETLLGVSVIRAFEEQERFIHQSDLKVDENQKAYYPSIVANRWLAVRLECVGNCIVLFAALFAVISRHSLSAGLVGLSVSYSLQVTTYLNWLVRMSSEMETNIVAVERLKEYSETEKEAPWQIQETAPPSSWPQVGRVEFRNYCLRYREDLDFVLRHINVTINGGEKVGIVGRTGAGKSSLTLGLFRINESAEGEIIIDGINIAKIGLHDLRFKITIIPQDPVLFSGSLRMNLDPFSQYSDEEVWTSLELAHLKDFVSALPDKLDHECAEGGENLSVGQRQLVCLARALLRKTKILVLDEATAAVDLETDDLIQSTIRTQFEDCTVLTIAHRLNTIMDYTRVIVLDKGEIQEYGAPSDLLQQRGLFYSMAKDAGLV

T98G = test: Cytotoxicity against human T98G cells assessed as inhibition of cell growth at 1 uM by MTT assay; assay type: functional; conditions: read-out: GI

Row | SMILES | IC50 [1] | IC50 [2] | inhibition (INH) [3] | inhibition of growth at 1 µM (T98G)
1 | Cc1c(CC(=O)O)c2ccccc2n1C(=O)c1ccc(Cl)cc1 | 20 µM | 0.01 µM | – | –
2 | CCc1c(CC(=O)O)c2ccccc2n1C(=O)c1ccc(Cl)cc1 | 20 µM | > 400 µM | Active | –
3 | O=C(O)Cc1c(-c2ccccc2)n(C(=O)c2ccc(Cl)cc2)c2ccccc12 | 18 µM | > 400 µM | Active | –
4 | COc1cccc2c(CC(=O)O)c(C)n(C(=O)c3ccc(Cl)cc3)c12 | 15 µM | > 400 µM | Active | –
5 | COc1ccc2c(CC(=O)O)c(C)n(C(=O)c3ccc(Cl)cc3)c2c1 | 9.8 µM | > 200 µM | – | –
6 | CCc1cccc2c(CC(=O)O)cn(C(=O)c3ccc(Cl)cc3)c12 | 17 µM | > 400 µM | Not Active | –
7 | COc1cccc2c1C(=O)c1c(O)c3c(c(O)c1C2=O)C[C@@](O)(C(=O)CO)C[C@@H]3O[C@H]1C[C@H](N)[C@H](O)[C@H](C)O1 [DOXORUBICIN] | – | – | – | 40%
8 | COc1ccc2c(c1)c(CC(=O)O)c(C)n2C(=O)c1ccc(Cl)cc1 [INDOMETHACIN] | 32 µM and 28 µM | – | – | –
